ChEMBL document CHEMBL3259745, “Identification of trisubstituted-pyrazol carboxamide analogs as novel and potent antagonists of farnesoid X receptor” (Bioorg Med Chem, 2014)
Active and inactive are the calls of the source. The calls are words filed in the database; no cut-off is given here.

Experiments:
[1] = target: T1, Bile acid receptor (Homo sapiens) (UniProt Q96RI1); test: Ratio of E16 IC50 to compound IC50 for human GST-tagged FXR after 20 mins by TR-FRET assay
T1 sequence (whole entry): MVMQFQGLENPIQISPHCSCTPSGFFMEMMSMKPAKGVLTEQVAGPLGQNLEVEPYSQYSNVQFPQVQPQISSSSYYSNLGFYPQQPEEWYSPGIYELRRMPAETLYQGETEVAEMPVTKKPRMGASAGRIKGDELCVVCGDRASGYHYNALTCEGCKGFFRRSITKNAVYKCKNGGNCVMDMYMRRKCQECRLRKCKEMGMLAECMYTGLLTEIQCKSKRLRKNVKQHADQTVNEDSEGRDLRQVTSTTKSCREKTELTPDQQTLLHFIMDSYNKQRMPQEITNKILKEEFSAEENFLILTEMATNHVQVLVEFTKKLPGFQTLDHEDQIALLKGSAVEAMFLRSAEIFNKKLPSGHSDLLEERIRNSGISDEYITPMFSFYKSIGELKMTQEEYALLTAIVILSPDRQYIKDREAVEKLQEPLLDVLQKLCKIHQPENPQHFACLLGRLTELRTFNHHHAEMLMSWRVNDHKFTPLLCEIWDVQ

[2] = Cytotoxicity against HEK293T cells expressing FXR and beta-lactamase genes assessed as inhibition of cell viability at 40 uM after 16 hrs by CellTiter-Glo luminescent assay relative to control; type: cell-based, HEK-293T; conditions: human, read-out: INH
How it was run: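 Viability run alongside the agonist assay in the same GeneBLAzer FXR HEK 293T cells: 20,000 cells/well in phenol red-free DMEM with 2% charcoal/dextran-treated FBS, 0.5% DMSO, 16 h at 37°C. Cooled 20 min, then CellTiter-Glo added for 20 min in dark; luminescence read.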

[3] = target: T1, Bile acid receptor (Homo sapiens); test: Agonist activity at FXR (unknown origin) expressed in HEK293T cells after 16 hrs by beta-lactamase reporter gene assay relative to control; type: cell-based; conditions: HEK-293T
[4] = target: T1, Bile acid receptor (Homo sapiens); test: Inhibition of GW4064-induced transactivation of FXR (unknown origin) expressed in HEK293T cells at 40 uM after 16 hrs by beta-lactamase reporter gene assay relative to control; type: cell-based; conditions: HEK-293T
[5] = target: T1, Bile acid receptor (Homo sapiens); test: Antagonist activity at human GST-tagged FXR at 164 nM after 20 mins by TR-FRET assay relative to control
[6] = target: T1, Bile acid receptor (Homo sapiens); test: Antagonist activity at human GST-tagged FXR at 493 nM after 20 mins by TR-FRET assay relative to control
[7] = target: T1, Bile acid receptor (Homo sapiens); test: Agonist activity at human FXR
[8] = target: T1, Bile acid receptor (Homo sapiens); test: Antagonist activity at human GST-tagged FXR at 13.3 uM after 20 mins by TR-FRET assay relative to control

| SMILES | Ratio IC50 [1] | Activity [3] | inhibition [4] [%] | inhibition [5] [%] | inhibition [6] [%] | Activity [7] | inhibition [8] [%] | cytotoxicity at 16 h, 40 µM [2] [%] |
| --- | --- | --- | --- | --- | --- | --- | --- | --- |
| O=C(Nc1ccc(S(=O)(=O)N2CCOCC2)cc1)c1cn(-c2ccccc2)nc1-c1ccccc1 | – | – | 18.6 | – | 12.7 | inactive | – | 7.4 |
| O=C(Nc1cccc(S(=O)(=O)N2CCOCC2)c1)c1cn(-c2ccccc2)nc1-c1ccc(F)cc1 | – | – | 42.6 | – | 53.3 | inactive | – | 16.3 |
| Cc1ccc(-c2nn(-c3ccccc3)cc2C(=O)Nc2cccc(S(=O)(=O)N3CCOCC3)c2)cc1 | – | – | 32.8 | – | 27.5 | inactive | – | 5.4 |
| C[C@H](CCC(=O)O)[C@H]1CC[C@H]2[C@@H]3CC[C@@H]4C[C@H](O)CC[C@]4(C)[C@H]3CC[C@]12C [LITHOCHOLIC ACID] | – | – | – | – | – | – | – | < 5 |
| O=C(Nc1ccc(S(=O)(=O)N2CCOCC2)cc1)c1cn(-c2ccccc2)nc1-c1ccc(F)cc1 | – | – | 34.7 | 21.2 | – | inactive | – | < 5 |
| O=C(Nc1cccc(S(=O)(=O)N2CCOCC2)c1)c1cn(-c2ccccc2)nc1-c1ccccc1 | – | – | 54.9 | – | 44.4 | inactive | – | 7.1 |
| Cc1ccc(-c2nn(-c3ccc(F)cc3)cc2C(=O)Nc2ccc(C)c(S(=O)(=O)N3CCOCC3)c2)cc1 | 3 | inactive | 72 | – | 95 | – | – | 18.5 |
| Cc1ccc(NC(=O)c2cnn(-c3cccnc3)c2)cc1S(=O)(=O)N1CCOCC1 | – | – | 16.1 | – | – | inactive | 18.8 | 27.9 |
| CC(C)c1onc(-c2c(Cl)cccc2Cl)c1COc1ccc(/C=C/c2cccc(C(=O)O)c2)c(Cl)c1 | – | – | – | – | – | – | – | < 5 |
| Cc1ccc(-c2nn(-c3ccc(Cl)cc3Cl)cc2C(=O)Nc2ccc(C)c(S(=O)(=O)N3CCOCC3)c2)cc1 | 3 | inactive | 89.9 | 120 | – | – | – | < 5 |

Second part, led by results:

| Ratio IC50 [1] | Activity [3] | inhibition [4] [%] | inhibition [5] [%] | inhibition [6] [%] | Activity [7] | inhibition [8] [%] | SMILES | cytotoxicity at 16 h, 40 µM [2] [%] |
| --- | --- | --- | --- | --- | --- | --- | --- | --- |
| 3 | inactive | 54.8 | 77.5 | – | – | – | Cc1ccc(-c2nn(-c3cccc(C(F)(F)F)c3)cc2C(=O)Nc2ccc(C)c(S(=O)(=O)N3CCOCC3)c2)cc1 | 7.3 |
| – | inactive | 95.9 | – | – | – | 114 | COCCc1nn(Cc2cccc(OC)c2)cc1C(=O)Nc1ccc(C)c(S(=O)(=O)N2CCOCC2)c1 | < 5 |
| – | inactive | 97.6 | – | 89.3 | – | – | Cc1ccc(-c2nn(CCCCO)cc2C(=O)Nc2ccc(C)c(S(=O)(=O)N3CCOCC3)c2)cc1 | 5.9 |
| – | inactive | 89.4 | – | 114 | – | – | COc1cccc(Cn2cc(C(=O)Nc3ccc(C)c(S(=O)(=O)N4CCOCC4)c3)c(-c3cccc(OC)c3)n2)c1 | < 5 |
| – | inactive | 97.6 | 109 | – | – | – | COc1cccc(Cn2cc(C(=O)Nc3ccc(C)c(S(=O)(=O)N4CCOCC4)c3)c(-c3ccc(C(F)(F)F)cc3)n2)c1 | < 5 |
| – | inactive | 93.4 | 99.2 | – | – | – | Cc1ccc(-c2nn(Cc3cccc(C(F)(F)F)c3)cc2C(=O)Nc2ccc(C)c(S(=O)(=O)N3CCOCC3)c2)cc1 | < 5 |
| 3 | inactive | 60.6 | 99.3 | – | – | – | Cc1ccc(-c2nn(-c3cccc(Cl)c3)cc2C(=O)Nc2ccc(C)c(S(=O)(=O)N3CCOCC3)c2)cc1 | < 5 |
| – | – | 77.2 | 100 | – | inactive | – | Cc1ccc(-c2nn(-c3ccccc3)cc2C(=O)Nc2ccc(C)c(S(=O)(=O)N3CCOCC3)c2)cc1 | 17.9 |
